# Assays:
# Cannabinoid receptor 1 = Cannabinoid receptor 1 (Rattus norvegicus, UniProt P20272); assay: Displacement of [3H]CP-55940 from CB1 receptor in rat brain synaptosomal membrane; assay type: cell membranes
# In short: (§1)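 Rat forebrain synaptosomal membranes prepared from frozen brains serve as CB1 source. Binding is competition against tritiated CP-55,940, run in 96-well filter format, and IC50 values are taken from displacement. Filters are washed in buffer containing 0.5% BSA and counted by scintillation. Ki is the mean of three independent experiments, each run in duplicate.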
# [1] = Selectivity for mouse CB2 receptor over rat CB1 receptor
# Cannabinoid receptor 2 = Cannabinoid receptor 2 (Mus musculus, UniProt P47936); assay: Displacement of [3H]CP-55940 from CB2 receptor in mouse spleen membrane; assay type: cell membranes
# Cannabinoid receptor 2, sequence (P47936 whole entry): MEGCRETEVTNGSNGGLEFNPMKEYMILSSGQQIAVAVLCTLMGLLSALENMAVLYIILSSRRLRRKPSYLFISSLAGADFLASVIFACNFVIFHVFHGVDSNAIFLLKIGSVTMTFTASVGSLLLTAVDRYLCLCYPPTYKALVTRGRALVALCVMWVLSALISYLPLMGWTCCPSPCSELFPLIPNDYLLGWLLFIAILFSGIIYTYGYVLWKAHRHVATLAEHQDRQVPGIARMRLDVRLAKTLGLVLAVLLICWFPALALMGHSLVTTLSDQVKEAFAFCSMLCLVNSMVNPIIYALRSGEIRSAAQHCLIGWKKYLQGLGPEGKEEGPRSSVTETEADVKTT
# In short: as §1, with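 “CB2 sites are measured with” for “Rat forebrain synaptosomal”, “mouse spleen.” for “brains serve as CB1 source.”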
# Cannabinoid receptor 1, sequence (P20272 whole entry): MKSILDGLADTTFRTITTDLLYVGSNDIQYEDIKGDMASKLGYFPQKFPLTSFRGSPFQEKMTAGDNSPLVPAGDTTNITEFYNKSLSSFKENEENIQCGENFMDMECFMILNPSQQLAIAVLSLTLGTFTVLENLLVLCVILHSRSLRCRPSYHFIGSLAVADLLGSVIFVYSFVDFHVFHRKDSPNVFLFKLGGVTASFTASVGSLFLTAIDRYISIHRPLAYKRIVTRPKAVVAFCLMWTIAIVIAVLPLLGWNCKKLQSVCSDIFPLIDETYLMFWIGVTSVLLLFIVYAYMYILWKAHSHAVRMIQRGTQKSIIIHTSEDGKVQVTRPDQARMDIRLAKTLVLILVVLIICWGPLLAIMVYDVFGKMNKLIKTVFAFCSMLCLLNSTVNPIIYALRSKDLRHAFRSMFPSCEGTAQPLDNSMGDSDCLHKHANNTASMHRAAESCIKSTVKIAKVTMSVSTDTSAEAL
SMILES,Ki (Cannabinoid receptor 1) [nM],Selectivity ratio [1],Ki (Cannabinoid receptor 2) [nM]
CCCCCCC1(c2cc(O)c3c(c2)OC(C)(C)[C@@H]2CC=C(C)C[C@@H]32)CCC1,1.5,8,11.5
CCCC/C=C\C1(c2cc(O)c3c(c2)OC(C)(C)[C@@H]2CC=C(C)C[C@@H]32)CCCC1 (relative stereo),0.72,–,1.8
CCCC/C=C\C1(c2cc(O)c3c(c2)OC(C)(C)[C@@H]2CC=C(C)C[C@@H]32)CC1,1.5,–,1.7
CCCCCCCC1(c2cc(O)c3c(c2)OC(C)(C)[C@@H]2CC=C(C)C[C@@H]32)CCCCC1,13.6,–,143
CCCC/C=C\C1(c2cc(O)c3c(c2)OC(C)(C)[C@@H]2CC=C(C)C[C@@H]32)CCCCC1,3.9,–,4.9
CCCC/C=C\C1(c2cc(O)c3c(c2)OC(C)(C)[C@@H]2CC=C(C)C[C@@H]32)CCC1,0.93,–,1.2
CCCCCCC1(c2cc(O)c3c(c2)OC(C)(C)[C@@H]2CC=C(C)C[C@@H]32)CCCCC1,18.4,–,23.5
CCCCCCCC1(c2cc(O)c3c(c2)OC(C)(C)[C@@H]2CC=C(C)C[C@@H]32)CC1 (relative stereo),0.48,–,4.2
CCCCCCCC1(c2cc(O)c3c(c2)OC(C)(C)[C@@H]2CC=C(C)C[C@@H]32)CCCC1,9.9,–,45.5
CCCCCCCc1cc(O)c2c(c1)OC(C)(C)[C@@H]1CC=C(C)C[C@@H]21,8.8,–,20.8
CCCCCCCC1(c2cc(O)c3c(c2)OC(C)(C)[C@@H]2CC=C(C)C[C@@H]32)CCC1,2.7,20,52.3
